The subject of series [1] is Leishmania donovani. Description: Antileishmanial activity against Leishmania donovani axenic amastigotes. The series is classed as functional, organism-based. The essentials: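 Axenic L. donovani amastigotes; IC50 is the mean of at least two independent assays.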
Series [2] deals with L6. Briefly: Cytotoxicity against rat L6 cells. The series is classed as cell-based.
Series [3] concerns J774. Briefly: Cytotoxicity against mouse J774 cells. The series is classed as cell-based.
Series [4] concerns Leishmania amazonensis. Briefly: Antileishmanial activity against Leishmania amazonensis in mouse J774 cells at <5 uM.
The nature of series [5]: Binding affinity to poly(dA-dT)2 assessed as melting temperature.
In series [6] the test system is Leishmania donovani. Description: Induction of mitochondrial dilation in Leishmania donovani axenic amastigotes at […] after 24 hrs. The format is functional, organism-based.
For series [7], the system named is Leishmania donovani. Description: Induction of kinetoplast disintegration in Leishmania donovani axenic amastigotes at […] after 24 hrs. The series is classed as functional, organism-based.
Series [8] concerns Leishmania amazonensis. Briefly: Antileishmanial activity against Leishmania amazonensis in mouse J774 cells.

Calls of active or inactive are those of the source. The calls are words filed in the database; no cut-off is given here.

For orientation: IC50 means the point on the concentration scale where inhibition reaches its midpoint. For orientation: ΔTm means the change in melting temperature against a reference sample.

With `N=C(N)c1ccc(-c2ccc(-c3ccc(C(=N)N)nc3)cc2)cn1`, the IC50 in series [1] stood at 63 nM; in series [2], 1200 nM. Further, in series [3], the Activity result is reported as “Toxic”. The result in series [4] was inactive.

Turning to `N=C(N)c1ccc(-c2ccc(-c3ccc(C(=N)N)cc3)nc2)cc1`, the IC50 was 820 nM in series [1] and 50000 nM in series [2].

On to `N=C(N)c1ccc(-c2ccc(-c3ccc(C(=N)N)cc3)nn2)cc1`, for which the half-maximal inhibitory concentration (IC50) in series [1] was 720 nM; in series [2], 31000 nM.

Turning to `N=C(N)c1ccc(-c2ccc(-c3ccc(C(=N)N)cn3)cc2)cc1`, the results for the concentration for half-maximal inhibition (IC50) in series [1] and in series [2] were 1400 nM and 27000 nM, respectively.

Regarding `N=C(N)c1ccc(-c2ccc(-c3cnc(C(=N)N)nc3)cn2)cc1`, the figures for the half-inhibitory concentration (IC50) in series [1] and in series [2] were 2600 nM and 6400 nM, respectively.

With `N=C(N)c1ncc(-c2ccc(-c3cnc(C(=N)N)nc3)cc2)cn1`, the figures for the IC50 in series [1] and in series [2] were 1700 nM and 2200 nM, respectively.

Consider `N=C(N)c1ccc(-c2ccc(-c3ccc(C(=N)N)cc3)c(F)c2)cc1`, for which the shift in melting temperature (ΔTm) in series [5] was determined as 15.1 °C. Besides, the 50% inhibitory concentration (IC50) in series [1] is 340 nM; in series [2] it was 6400 nM.

For `N=C(N)c1ccc(-c2cnc(-c3ccc(C(=N)N)cc3)cn2)cc1`, the figures for the IC50 in series [1] and in series [2] were 560 nM and 43000 nM, respectively.

In the case of `N=C(N)c1ccc(-c2ccc(-c3ccc(C(=N)N)cc3)cc2)cc1`, the result in series [6] and in series [7] was Active. Further, the figures for the IC50 in series [1] and in series [2] were 270 nM and 22000 nM, respectively. In addition, the Activity result in series [3] is on record as “Toxic”. Further, in series [4], the result was inactive.

Turning to `N=C(N)c1ccc(-c2cnc(-c3ccc(C(=N)N)nc3)nc2)cn1`, the ΔTm in series [5] worked out at 6.8 °C. For the same molecule, the IC50 in series [1] came to 1800 nM; in series [2] it was 5300 nM.

Turning to `N=C(N)c1ccc(-c2ccc(-c3ccc(C(=N)N)cn3)cc2)nc1`, in series [1], the half-maximal inhibitory concentration (IC50) is > 100000 nM.

As to `N=C(N)c1ccc(-c2ccc(-c3ccc(C(=N)N)cn3)cn2)cc1`, the 50% inhibitory concentration (IC50) is 6800 nM in series [1] and 28000 nM in series [2].

`N=C(N)c1ccc(-c2ccc(-c3cnc(C(=N)N)nc3)cc2)cc1`: the IC50 in series [1] is 200 nM; in series [2], 4700 nM.

`C[C@@H]1[C@H](O)[C@@H](C)/C=C/C=C/C=C/C=C/C=C/C=C/C=C/[C@H](O[C@@H]2O[C@H](C)[C@@H](O)[C@H](N)[C@@H]2O)C[C@@H]2O[C@](O)(C[C@@H](O)C[C@@H](O)[C@H](O)CC[C@@H](O)C[C@@H](O)CC(=O)O[C@H]1C)C[C@H](O)[C@H]2C(=O)O` (stereo in doubt) [AMPHOTERICIN B] gave a half-inhibitory concentration (IC50) in series [8] of 46 nM.

Consider `N=C(N)c1ccc(-c2ccc(-c3ccc(C(=N)N)nc3)cn2)cc1`, for which the values for the half-maximal inhibitory concentration (IC50) in series [1] and in series [2] were 510 nM and 20000 nM, respectively.

Regarding `N=C(N)c1cnc(-c2ccc(-c3cnc(C(=N)N)cn3)cc2)cn1`, in series [2], the half-inhibitory concentration (IC50) was determined as 47000 nM.

For `N=C(N)c1ccc(-c2ccc(-c3ccc(C(=N)N)nc3)cc2)cc1`, the IC50 in series [1] was determined as 84 nM; in series [2] it was 2800 nM.

For `N=C(N)c1ccc(-c2cnc(-c3ccc(C(=N)N)cc3)nc2)cc1`, the IC50 in series [1] is 1100 nM; in series [2], 41000 nM.

As for `N=C(N)c1ccc(-c2ccc(-c3cnc(C(=N)N)cn3)cn2)cc1`, the 50% inhibitory concentration (IC50) was 16000 nM in series [1] and 93000 nM in series [2].

Source of the values: ChEMBL document CHEMBL1141608, “Azaterphenyl diamidines as antileishmanial agents” (Bioorg Med Chem Lett, 2008).
